Screening data from PubChem.
Sampled rows, rich in hits. Any-hit rate of the full collection: about 1.9%.
M4 PAM – positive allosteric modulators of human muscarinic M4 receptor; activation, % at 3 µM; 360,000 tested, 0.4% active; CHO-K1 hM4/Gqi5, Fluo-8 calcium fluorescence, ACh EC20; 0% = ACh EC20, 100% = maximal ACh; AID 624126;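 active means activation above its plate's cutoff, the mean activation of sample wells plus 3 SD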
Target sequence (P08173 whole entry, looked up): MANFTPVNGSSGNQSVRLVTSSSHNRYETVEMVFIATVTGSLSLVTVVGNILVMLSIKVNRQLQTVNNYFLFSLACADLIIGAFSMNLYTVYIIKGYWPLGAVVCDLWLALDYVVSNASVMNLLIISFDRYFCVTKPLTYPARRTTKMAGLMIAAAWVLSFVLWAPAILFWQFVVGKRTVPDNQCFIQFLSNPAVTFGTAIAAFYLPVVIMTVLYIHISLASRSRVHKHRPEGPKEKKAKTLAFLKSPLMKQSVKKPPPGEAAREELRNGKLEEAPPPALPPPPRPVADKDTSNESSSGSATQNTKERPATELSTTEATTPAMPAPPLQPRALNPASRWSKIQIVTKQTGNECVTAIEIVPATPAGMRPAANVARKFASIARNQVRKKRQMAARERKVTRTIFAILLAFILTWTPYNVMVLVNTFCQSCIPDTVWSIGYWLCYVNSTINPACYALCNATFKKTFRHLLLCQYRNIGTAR
M5 ag – CHRM5 agonism in calcium assay; AID 624037; CHO-K1 hM5 cells, Fluo-8 calcium fluorescence; 0% DMSO wells, 100% maximal acetylcholine response; 360,000 tested, 0.19% active; P08912; activation, % at 3 µM;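 active means activation above the run's mean over test compounds plus 3 SD, cut at about 23% in these data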;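 further: signal is peak over basal fluorescence ratio across the kinetic read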
CHRM4 antagonist – CHRM4 antagonism in calcium assay; CHO-hM4 cells, ACh EC80, Fluo-8 calcium fluorescence; inhibition, % at 3 µM; 360,000 tested, 0.73% active;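 active means inhibition above its plate's cutoff, the mean inhibition of sample wells plus 3 SD, cut at about 27% in these data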
M5 antag – antagonists of human muscarinic M5 receptor (CHRM5) | P08912 | 360,000 tested, 0.59% active | inhibition, % at 3 µM | CHO-hM5 cells, Fluo-8 calcium fluorescence, ACh EC80 | AID 624040;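 active means inhibition above a per-plate cutoff, the mean of that plate's test compounds plus 3 SD, cut at about 27% in these data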
M4 ag – agonists of human muscarinic M4 receptor (CHRM4). P08173. CHO-K1 hM4/Gqi5, Fluo-8 calcium fluorescence; vehicle 0%, full acetylcholine response 100%. activation, % at 3 µM. 360,000 tested, 0.14% active. AID 624127;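 active means activation above the run mean over all test wells plus 3 SD, cut at about 32% in these data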;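 further: peak over basal fluorescence ratio per well then scaled between controls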
CHRM5 PAM – CHRM5 positive allosteric modulation; P08912; CHO-K1 hM5, Fluo-8 calcium, ACh EC20 PAM; 0% = ACh EC20, 100% = ACh EC100; 360,000 tested, 0.3% active; AID 624038; activation, % at 3 µM;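 active means activation above the run cutoff, the mean activation of all test compounds plus 3 SD, cut at about 18% in these data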
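System: CHO-K1 cell line with stable human muscarinic M5 receptor expression | Also added: EC20 acetylcholine as agonist stimulus | Compound: One concentration, 3 µM final (nominal) | Timing: Fluo-8 loading 80 min at 37 °C plus 30 min room temperature | Measured by: Fluo-8 calcium dye fluorescence, kinetic read | Read-out basis: % activation, ACh-normalized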
Hits are given with their value; . = inactive.

SMILES	M4 PAM	M5 ag	CHRM4 antagonist	M5 antag	M4 ag	CHRM5 PAM
NC(Cc1ccc(F)cc1)c1csc(Nc2cc(Oc3ccccc3)ncn2)n1 (stereo unspecified)	.	.	.	.	.	.
CC(C)NC(=O)/C(=C/c1cn(-c2ccccc2)nc1-c1cccc([N+](=O)[O-])c1)NC(=O)c1ccccc1	.	.	32.3	.	.	.
COc1ccc(CN(C)C(=O)c2cnc(C)cn2)c(OC)c1OC	.	.	.	.	.	.
CCNC(=S)N/N=C/c1ccc(OCC(=O)Nc2ccc(OC)cc2)c(OC)c1	.	.	32	.	.	.
CCc1cc(=O)oc2c(C)c(OCC(=O)NCCCn3ccnc3)ccc12	.	.	.	.	.	.
Cc1ccc2nc(SCC(=O)O)nc(C)c2c1	18.8	.	.	.	.	.
C(C#CCCCCCCCCC[n+]1ccccc1)#CCCCCCCCCC[n+]1ccccc1	.	.	92	99	.	.
OCCN1CCN(c2ncnc3c2ncn3[C@H]2CN(Cc3ccc(Cl)cc3)C[C@@H](CO)O2)CC1	.	.	.	.	.	.
Cc1nn(CC(=O)Nc2nccs2)c(C)c1[N+](=O)[O-]	.	.	.	.	.	.
CN1CCN(NC(=O)c2cc(Br)ccc2Cl)CC1	.	.	.	27	.	.
COc1ccc(C2CC(c3ccccc3)=NN2c2ccc(C(N)=O)cc2)cc1 (stereo unspecified)	.	.	.	30	.	.
CC(C)Cn1c(-c2ccccc2F)n[nH]c1=S	.	.	.	46	.	.
Cc1ccc(-n2c(-c3ccco3)n[nH]c2=S)cc1	.	.	.	.	.	.
COc1cc(C2CC(=O)Nc3ccccc3S2)cc(OC)c1OC (stereo unspecified)	.	.	35	.	.	.
Cc1ccccc1Nc1nc(N)[nH]c(=O)c1N=O	.	.	.	.	.	.
O=C1N=c2ccccc2=C1c1sc(NS(=O)(=O)c2ccccc2)nc1O	28	.	.	.	.	.
Cc1oc2c(CN3CCCC3)c(O)ccc2c(=O)c1-c1ccc(Cl)cc1	.	.	70	.	.	.
O=C(Nc1ccc(O)c(-c2nc3ccccc3s2)c1)C1=COCCO1	.	.	79	.	.	.
CC(C)CNS(=O)(=O)c1ccc(CCC(=O)NC2CCCCC2)cc1	.	.	.	.	.	20
O=C(Nc1ccccc1)Nc1csc2ccccc12	.	.	.	29	.	.
O=C(Nc1sc2c(c1C(=O)O)CCC2)C(=O)N1CCOCC1	.	.	.	.	.	.
Cc1cc(C(=O)Nc2c[nH]c(=O)[nH]c2=O)ccc1[N+](=O)[O-]	.	.	.	.	.	.
O=C(NCCc1ccccn1)c1ccc(OC2CCN(Cc3ccccn3)CC2)cc1	.	.	.	.	.	.
CC(C)C(=O)Nc1c2c(nn1-c1ccc(F)cc1)CS(=O)(=O)C2	.	.	.	.	.	.
Cc1cccc(NC2=C(C#N)C(=O)NC3(CCCC3)S2)c1	15	.	.	.	.	.
SMILES	M4 PAM	M5 ag	CHRM4 antagonist	M5 antag	M4 ag	CHRM5 PAM
C[C@H](CO)N1C[C@H](C)[C@@H](CN(C)S(=O)(=O)c2ccc(Cl)cc2)Oc2ccc(NS(=O)(=O)c3ccccc3)cc2CC1=O	.	.	.	.	.	.
CC1CCCC(C)N1C(=O)COC(=O)c1ccc([N+](=O)[O-])o1 (stereo unspecified)	.	.	.	.	.	.
COc1cc(NC(=O)c2ccc(S(=O)(=O)N(C)c3ccccc3)cc2)cc(OC)c1	.	.	.	.	.	.
CCN(CC)CCCN(C(=O)c1ccc(F)cc1)c1nc(-c2ccc(OC)cc2)cs1	59	.	46	.	.	.
Cc1ccc(CNCC(O)(c2ccccc2)c2ccc(Cl)cc2)cc1 (stereo unspecified)	.	.	.	.	.	.
O=C(NC1CCOc2ccccc21)c1ccc(Cl)nc1 (stereo unspecified)	.	.	.	.	.	.
Oc1ccc(Cl)cc1CNCc1ccc(Cl)cc1	.	.	.	.	.	.
Fc1ccc(-n2nnnc2-c2cnc(-c3cccs3)nc2C(F)(F)F)cc1	.	.	48	47	.	.
COc1cccc(N(CC(=O)N2CCCC2)S(C)(=O)=O)c1	.	.	.	.	.	.
Cc1sc2nc(C3CC3)nc(N3CCN(C(=O)c4ccc(F)cc4)CC3)c2c1C	18	.	.	.	.	.
N#CC(C#N)=C1C=CC=CN1/C(=C\c1ccco1)C(=O)c1ccccc1	.	.	30	.	.	.
COc1ccc([C@H]2C[C@@H](n3cc(-c4ccc(F)cc4)nn3)[C@H](O)CN2C(=O)c2cccs2)cc1	.	.	.	.	.	.
CN(C)CCOc1ccc(-c2c(-c3ccsc3)sc3ccccc23)cc1	.	.	.	.	.	.
Cc1ccc(C(C)C)c(OCCN)c1	.	.	.	.	.	.
Cc1ccc(NC(=S)NCCO)c(C)c1	16	.	.	.	.	.
Clc1cccc2c3c([nH]c12)CCNC3	.	.	.	.	.	.
Cc1cc(C)n2c(NC3CCCC3)c(-c3ccc(F)cc3)nc2n1	.	.	.	.	.	.
COc1cc(OC)cc(-c2noc(-c3csc([C@@H]4C[C@H](O)[C@@H](CO)O4)n3)n2)c1	.	.	.	.	.	.
COc1cc(CCC(=O)OCC(=O)Nc2cc(S(=O)(=O)N3CCOCC3)ccc2Cl)cc(OC)c1OC	.	.	.	.	.	.
O=C(Nc1cc(=O)[nH]c2ncnn12)c1ccco1	.	.	.	.	.	.
Fc1ccc(-c2cc(C(F)(F)C(F)F)[nH]n2)cc1	.	31.9	.	.	.	.
CCN1/C(=C\c2ccc3cc(C)ccc3[n+]2CC)Sc2cc(C)c(C)cc21	.	.	.	42	.	.
CCOc1nc(-c2ccccc2)ccc1-c1noc(COC)n1	.	.	.	.	.	18
CCCn1c(=S)[nH]c2cc(C(=O)N3CCN(c4ccccc4OC)CC3)ccc2c1=O	.	.	39	.	.	.
C[C@H](CO)N1C[C@H](C)[C@@H](CN(C)C(=O)CC2CC2)Oc2cc(Br)ccc2S1(=O)=O	.	.	.	.	.	.
CCN(CC)S(=O)(=O)c1ccc(C)c(NC(=O)CNc2cccc(S(=O)(=O)N3CCCC3)c2)c1	.	.	.	.	.	.
